# Assay results published in ChEMBL document CHEMBL2384906, “Biological activity, design, synthesis and structure activity relationship of some novel derivatives of curcumin containing sulfonamides” (Eur J Med Chem, 2013).
# Calls of active or inactive are those of the source. No cut-off for these calls is given here.
# Assays:
# [1] = system: Escherichia coli; experiment: Antimicrobial activity against Escherichia coli ATCC 35218 after 24 hrs by broth micro serial dilution method; assay type: functional; details: ATCC 35218, 24 h
# Method in brief: (§1)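 This was broth microdilution in autoclaved Mueller-Hinton broth. 150 µL of compound per well was serially diluted […], and 50 µL of test organism was added. Plates were incubated 24 h at 37 °C and optical density was read.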
# [2] = system: Escherichia coli; experiment: Antimicrobial activity against Escherichia coli ATCC 35218 assessed as diameter of inhibition zone at 20 uM after 24 hrs by Kirby -Baur disc diffusion method; assay type: functional; details: for zone of inhibition at 20 µM: ATCC 35218, 24 h, read-out: DIZ
# Method in brief: (§2)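 Kirby-Bauer disc diffusion was used. Acetone stocks (160 µM) were serially doubled down to 80, 40 and 20 µM. 4 µL of each went onto 5 mm sterile paper discs, which were dried 30 min at 50 °C. Inoculum was 1.5 × 10⁸ CFU/mL diluted to 3 × 10² CFU/mL, and 50 µL was spread on Mueller-Hinton agar. After 24 h at 37 °C the inhibition-zone diameter was measured. Ciprofloxacin served as positive control.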
# [3] = system: Escherichia coli; experiment: Antimicrobial activity against Escherichia coli ATCC 35218 assessed as diameter of inhibition zone at 40 uM after 24 hrs by Kirby -Baur disc diffusion method; assay type: functional; details: for zone of inhibition at 40 µM: ATCC 35218, 24 h, read-out: DIZ; method in brief: as §2
# [4] = system: Escherichia coli; experiment: Antimicrobial activity against Escherichia coli ATCC 35218 assessed as diameter of inhibition zone at 80 uM after 24 hrs by Kirby -Baur disc diffusion method; assay type: functional; details: ATCC 35218, 24 h, read-out: DIZ; method in brief: as §2
# [5] = system: Pseudomonas aeruginosa; experiment: Antimicrobial activity against Pseudomonas aeruginosa ATCC 15499 after 24 hrs by broth micro serial dilution method; assay type: functional; details: ATCC 15499, 24 h; method in brief: as §1
# [6] = system: Pseudomonas aeruginosa; experiment: Antimicrobial activity against Pseudomonas aeruginosa ATCC 15499 assessed as diameter of inhibition zone at 20 uM after 24 hrs by Kirby -Baur disc diffusion method; assay type: functional; method in brief: as §2
# [7] = system: Pseudomonas aeruginosa; experiment: Antimicrobial activity against Pseudomonas aeruginosa ATCC 15499 assessed as diameter of inhibition zone at 40 uM after 24 hrs by Kirby -Baur disc diffusion method; assay type: functional; method in brief: as §2
# [8] = system: Pseudomonas aeruginosa; experiment: Antimicrobial activity against Pseudomonas aeruginosa ATCC 15499 assessed as diameter of inhibition zone at 80 uM after 24 hrs by Kirby -Baur disc diffusion method; assay type: functional; details: ATCC 15499, 24 h, read-out: DIZ; method in brief: as §2
# [9] = system: Salmonella typhi; experiment: Antimicrobial activity against Salmonella typhi ATCC 23564 after 24 hrs by broth micro serial dilution method; assay type: functional, Salmonella enterica subsp. enterica serovar Typhi; details: Salmonella enterica, ATCC 23564, 24 h
# [10] = system: Salmonella typhi; experiment: Antimicrobial activity against Salmonella typhi ATCC 23564 assessed as diameter of inhibition zone at 20 uM after 24 hrs by Kirby -Baur disc diffusion method; assay type: functional, Salmonella enterica subsp. enterica serovar Typhi
# [11] = system: Salmonella typhi; experiment: Antimicrobial activity against Salmonella typhi ATCC 23564 assessed as diameter of inhibition zone at 40 uM after 24 hrs by Kirby -Baur disc diffusion method; assay type: functional, Salmonella enterica subsp. enterica serovar Typhi
# [12] = system: Salmonella typhi; experiment: Antimicrobial activity against Salmonella typhi ATCC 23564 assessed as diameter of inhibition zone at 80 uM after 24 hrs by Kirby -Baur disc diffusion method; assay type: functional, Salmonella enterica subsp. enterica serovar Typhi; details: Salmonella enterica, ATCC 23564, 24 h; read-out: DIZ
# [13] = system: Bacillus cereus; experiment: Antimicrobial activity against Bacillus cereus MTCC 7350 after 24 hrs by broth micro serial dilution method; assay type: functional; details: MTCC 7350, 24 h; method in brief: as §1
# [14] = system: Bacillus cereus; experiment: Antimicrobial activity against Bacillus cereus MTCC 7350 assessed as diameter of inhibition zone at 20 uM after 24 hrs by Kirby -Baur disc diffusion method; assay type: functional; method in brief: as §2
# [15] = system: Bacillus cereus; experiment: Antimicrobial activity against Bacillus cereus MTCC 7350 assessed as diameter of inhibition zone at 40 uM after 24 hrs by Kirby -Baur disc diffusion method; assay type: functional; method in brief: as §2
# [16] = system: Bacillus cereus; experiment: Antimicrobial activity against Bacillus cereus MTCC 7350 assessed as diameter of inhibition zone at 80 uM after 24 hrs by Kirby -Baur disc diffusion method; assay type: functional; details: MTCC 7350, 24 h, read-out: DIZ; method in brief: as §2
# [17] = system: Staphylococcus aureus; experiment: Antimicrobial activity against Staphylococcus aureus ATCC 11632 after 24 hrs by broth micro serial dilution method; assay type: functional; details: ATCC 11632, 24 h; method in brief: as §1
# [18] = system: Staphylococcus aureus; experiment: Antimicrobial activity against Staphylococcus aureus ATCC 11632 assessed as diameter of inhibition zone at 20 uM after 24 hrs by Kirby -Baur disc diffusion method; assay type: functional; method in brief: as §2
# [19] = system: Staphylococcus aureus; experiment: Antimicrobial activity against Staphylococcus aureus ATCC 11632 assessed as diameter of inhibition zone at 40 uM after 24 hrs by Kirby -Baur disc diffusion method; assay type: functional; method in brief: as §2
# [20] = system: Staphylococcus aureus; experiment: Antimicrobial activity against Staphylococcus aureus ATCC 11632 assessed as diameter of inhibition zone at 80 uM after 24 hrs by Kirby -Baur disc diffusion method; assay type: functional; details: ATCC 11632, 24 h, read-out: DIZ; method in brief: as §2
# [21] = system: Mus musculus; experiment: Antiinflammatory activity in mouse assessed as inhibition of carrageenan-induced increase in paw volume at 200 mg/kg administered 1 hr prior to carrageenan challenge measured after 3 hrs relative to control; assay type: functional
# Method in brief: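 Mice were fasted 2 h and placed in groups of five. Controls received saline i.p. Phenylbutazone was given at 100 mg/kg i.p., curcumin at 200 mg/kg i.p., and derivatives at 200 mg/kg. After 1 h, 0.1 mL of 1% carrageenan in saline was injected subplantar into the right hind paw. Paw volume was followed by plethysmometer for 3 h, and % inhibition was calculated as (Vc − Vt)/Vc × 100.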
# [22] = system: HCT-116; experiment: Cytotoxicity against human HCT116 cells after 24 hrs by MTT assay; assay type: functional, cell-based
# Method in brief: (§3)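 The MTT assay seeded 5 × 10⁴ cells per well and grew them 24 h in RPMI 1640 with compound at 2.5–200 µM. Medium without cells was the blank and adriamycin the positive control. MTT was added for 4 h at 37 °C, formazan was solubilised, and absorbance was read at 570 nm. IC50 is the concentration that cuts viability 50% against untreated cells.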
# [23] = system: QG-56; experiment: Cytotoxicity against human QG56 cells after 24 hrs by MTT assay; assay type: functional, cell-based; method in brief: as §3
# [24] = system: HeLa; experiment: Cytotoxicity against human HeLa cells after 24 hrs by MTT assay; assay type: functional, cell-based; method in brief: as §3
# [25] = system: HepG2; experiment: Cytotoxicity against human HepG2 cells after 24 hrs by MTT assay; assay type: functional, cell-based; method in brief: as §3
# [26] = system: Trichoderma viride; experiment: Antifungal activity against Trichoderma viride MTCC 1107 after 48 hrs; assay type: functional; details: MTCC 1107, 48 h
# [27] = system: Trichoderma viride; experiment: Antifungal activity against Trichoderma viride MTCC 1107 assessed as zone of inhibition at 20 uM after 48 hrs by disc diffusion method; assay type: functional
# Method in brief: (§4)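 Spores from 4-day potato dextrose agar cultures, suspended in sterile water at 1.5 × 10⁵ CFU/mL. 0.2 mL was spread on potato dextrose agar. 5 mm filter-paper discs soaked with test compound were laid on the lawn. Incubation was 48 h at 28 °C, then the inhibition zone was measured in mm. Fluconazole was the positive control and acetone the negative control.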
# [28] = system: Trichoderma viride; experiment: Antifungal activity against Trichoderma viride MTCC 1107 assessed as zone of inhibition at 40 uM after 48 hrs by disc diffusion method; assay type: functional; details: MTCC 1107, 48 h, read-out: IZ; method in brief: as §4
# [29] = system: Trichoderma viride; experiment: Antifungal activity against Trichoderma viride MTCC 1107 assessed as zone of inhibition at 80 uM after 48 hrs by disc diffusion method; assay type: functional; details: MTCC 1107, 48 h, read-out: IZ; method in brief: as §4
# [30] = system: Curvularia lunata; experiment: Antifungal activity against Curvularia lunata MTCC 581 after 48 hrs; assay type: functional; details: MTCC 581, 48 h
# [31] = system: Curvularia lunata; experiment: Antifungal activity against Curvularia lunata MTCC 581 assessed as zone of inhibition at 20 uM after 48 hrs by disc diffusion method; assay type: functional; method in brief: as §4
# [32] = system: Curvularia lunata; experiment: Antifungal activity against Curvularia lunata MTCC 581 assessed as zone of inhibition at 40 uM after 48 hrs by disc diffusion method; assay type: functional; details: MTCC 581, 48 h, read-out: IZ; method in brief: as §4
# [33] = system: Aspergillus flavus; experiment: Antifungal activity against Aspergillus flavus MTCC 1021 after 48 hrs; assay type: functional
# [34] = system: Curvularia lunata; experiment: Antifungal activity against Curvularia lunata MTCC 581 assessed as zone of inhibition at 80 uM after 48 hrs by disc diffusion method; assay type: functional; details: MTCC 581, 48 h, read-out: IZ; method in brief: as §4
# [35] = system: Aspergillus flavus; experiment: Antifungal activity against Aspergillus flavus MTCC 1021 assessed as zone of inhibition at 80 uM after 48 hrs by disc diffusion method; assay type: functional; method in brief: as §4
# [36] = system: Aspergillus niger; experiment: Antifungal activity against Aspergillus niger MTCC 1108 after 48 hrs; assay type: functional
# [37] = system: Aspergillus niger; experiment: Antifungal activity against Aspergillus niger MTCC 1108 assessed as zone of inhibition at 80 uM after 48 hrs by disc diffusion method; assay type: functional; method in brief: as §4
# [38] = ATCC 15499, 24 h, read-out: DIZ
# [39] = Salmonella enterica, ATCC 23564, 24 h, read-out: DIZ
# [40] = ATCC 11632, 24 h, read-out: DIZ
# [41] = Salmonella enterica subsp. enterica serovar Typhi
Structure (SMILES),MIC [1] [µM],zone of inhibition at 20 µM [2] [mm],zone of inhibition at 40 µM [3] [mm],zone of inhibition at 80 µM [4] [mm],MIC [5] [µM],zone of inhibition at 80 µM [8] [mm],MIC [9] [µM],zone of inhibition at 80 µM [12] [mm],MIC [13] [µM],zone of inhibition at 80 µM [16] [mm],MIC [17] [µM],zone of inhibition at 80 µM [20] [mm],inhibition in vivo at 200 mg/kg [21] [%],IC50 [22],IC50 [23],IC50 [24],IC50 [25],MIC [26] [µM],zone of inhibition at 40 µM [28] [mm],zone of inhibition at 80 µM [29] [mm],also measured
O=C(O)c1cn(C2CC2)c2cc(N3CCNCC3)c(F)cc2c1=O [CIPROFLOXACIN],1.25,29,32,36,1.25,38,2.5,52,0.63,37,1.25,36,,,,,,,,,"zone of inhibition at 20 µM [6, 38]: 31 mm; zone of inhibition at 40 µM [7, 38]: 34 mm; zone of inhibition at 20 µM [10, 39]: 37 mm; zone of inhibition at 40 µM [11, 39]: 44 mm; zone of inhibition at 20 µM ([14]; MTCC 7350, 24 h, read-out: DIZ): 32 mm; zone of inhibition at 40 µM ([15]; MTCC 7350, 24 h, read-out: DIZ): 34 mm; zone of inhibition at 20 µM [18, 40]: 29 mm; zone of inhibition at 40 µM [19, 40]: 32 mm"
COc1cc(/C=C/c2nn(-c3ccccc3)c(/C=C/c3ccc(O)c(OC)c3)c2/N=N/c2ccc(S(=O)(=O)Nc3cc(C)on3)cc2)ccc1O,> 80,9,10,12,> 80,11,> 80,10,> 80,10,> 80,10,25.8,Not Active,> 100 µM,100 µM,Not Active,40,11,13,"zone of inhibition at 20 µM ([27]; MTCC 1107, 48 h, read-out: IZ): 9 mm; MIC [30]: 80 µM; zone of inhibition at 20 µM ([31]; MTCC 581, 48 h, read-out: IZ): 9 mm; zone of inhibition at 40 µM [32]: 11 mm; MIC [33]: inactive; zone of inhibition at 80 µM [34]: 13 mm; inhibition zone (IZ) [35]: inactive; MIC [36]: inactive; inhibition zone (IZ) [37]: inactive; diameter of the inhibition zone (DIZ) [6]: inactive; diameter of the inhibition zone (DIZ) [7]: inactive; diameter of the inhibition zone (DIZ) [10, 41]: inactive; diameter of the inhibition zone (DIZ) [11, 41]: inactive; diameter of the inhibition zone (DIZ) [14]: inactive; diameter of the inhibition zone (DIZ) [15]: inactive; diameter of the inhibition zone (DIZ) [18]: inactive; diameter of the inhibition zone (DIZ) [19]: inactive"
COc1cc(/C=C/c2noc(/C=C/c3ccc(O)c(OC)c3)c2/N=N/c2ccc(S(=O)(=O)Nc3cc(C)on3)cc2)ccc1O,> 80,,,9,> 80,9,,,> 80,9,> 80,9,22.5,Not Active,Not Active,Not Active,Not Active,> 80,9,12,inhibition zone (IZ) [27]: inactive; MIC [30]: > 80 µM; inhibition zone (IZ) [31]: inactive; zone of inhibition at 40 µM [32]: 9 mm; MIC [33]: inactive; zone of inhibition at 80 µM [34]: 12 mm; inhibition zone (IZ) [35]: inactive; MIC [36]: inactive; inhibition zone (IZ) [37]: inactive; diameter of the inhibition zone (DIZ) [2]: inactive; diameter of the inhibition zone (DIZ) [3]: inactive; diameter of the inhibition zone (DIZ) [6]: inactive; diameter of the inhibition zone (DIZ) [7]: inactive; diameter of the inhibition zone (DIZ) [14]: inactive; diameter of the inhibition zone (DIZ) [15]: inactive; diameter of the inhibition zone (DIZ) [18]: inactive; diameter of the inhibition zone (DIZ) [19]: inactive
